The results in this text go back to ChEMBL document CHEMBL1153841, “The antifungal polyketide ambruticin targets the HOG pathway” (2007).

Test [1] concerns Saccharomyces cerevisiae. Nature of the test: Antifungal activity against Saccharomyces cerevisiae ATCC 201388 carrying pYES2 in SD/-Ura medium after 48 hrs by CLSI susceptibility test. It counts as functional. Conditions: ATCC 201388, 48 h. A digest of the protocol: (§1)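 Broth MIC following CLSI M27, except that inoculum prep and test medium used SD/−Ura in place of RPMI. Read at 48 h. MIC-0 is the concentration giving 90% growth reduction versus the untreated control.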

The test system of test [2] is Saccharomyces cerevisiae. Briefly: Antifungal activity against Saccharomyces cerevisiae ATCC 201388 carrying pYES2-HIK1 in SD/-Ura medium after 48 hrs by CLSI susceptibility test. It counts as functional. Conditions: ATCC 201388, 48 h. A digest of the protocol: as §1
Test [3] concerns Saccharomyces cerevisiae. Nature of the test: Antifungal activity against Saccharomyces cerevisiae ATCC 201388 carrying pYES2-hik1-H736V in SD/-Ura medium after 48 hrs by CLSI susceptibility test. It counts as functional. Conditions: ATCC 201388, 48 h. The procedure, abridged: as §1
In test [4] the test system is Saccharomyces cerevisiae. Briefly: Antifungal activity against Saccharomyces cerevisiae ATCC 201388 carrying pYES2-hik1-D1153E in SD/-Ura medium after 48 hrs by CLSI susceptibility test. It counts as functional. Conditions: ATCC 201388, 48 h. A digest of the protocol: as §1
Test [5] relates to Saccharomyces cerevisiae. Briefly: Antifungal activity against Saccharomyces cerevisiae ATCC 201388 carrying pYES2 in SG/-Ura medium after 48 hrs by CLSI susceptibility test. It counts as functional. Conditions: ATCC 201388, 48 h. A digest of the protocol: (§2)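 CLSI M27 broth MIC, modified so that SG/−Ura served as both inoculum-preparation and test medium in place of RPMI. Uracil is omitted to select for plasmid maintenance. Read after 48 h of incubation. MIC-0 is the concentration causing 90% reduction in growth relative to the untreated control.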

In test [6] the test system is Saccharomyces cerevisiae. Briefly: Antifungal activity against Saccharomyces cerevisiae ATCC 201388 carrying pYES2-HIK1 in SG/-Ura medium after 48 hrs by CLSI susceptibility test. It counts as functional. Conditions: ATCC 201388, 48 h. The procedure, abridged: as §2
Test [7] deals with Saccharomyces cerevisiae. Briefly: Antifungal activity against Saccharomyces cerevisiae ATCC 201388 carrying pYES2-hik1-H736V in SG/-Ura medium after 48 hrs by CLSI susceptibility test. To be noted: ATCC 201388, 48 h. It counts as functional. A digest of the protocol:
as §2

Test [8] relates to Saccharomyces cerevisiae. Briefly: Antifungal activity against Saccharomyces cerevisiae ATCC 201388 carrying pYES2-hik1-D1153E in SG/-Ura medium after 48 hrs by CLSI susceptibility test. It counts as functional. To be noted: ATCC 201388, 48 h. A digest of the protocol: as §2
Test [9] relates to Saccharomyces cerevisiae. Nature of the test: Elevation of Hog1 phosphorylation Saccharomyces cerevisiae ATCC 201388 carrying deltahog1 gene at 25 ppm after 4 hrs in SD/-Ura medium by Western blot analysis. It counts as functional, organism-based. A digest of the protocol:
(§3)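 Overnight cultures in SD/−Ura resuspended in fresh SD/−Ura and grown 4 h, then exposed 10 min to compound (25 ppm), 0.5 M NaCl, or left untreated. Soluble protein from cell extracts Western blotted with anti-p38 antibody against doubly phosphorylated T180/Y182 (phospho-Hog1) and anti-C-terminal Hog1 antibody (total Hog1). Detection by HRP-conjugated secondary antibody with ECL Plus.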
For orientation: In western blotting, separated proteins are transferred to a membrane and probed.

Test [10] has as its system Saccharomyces cerevisiae. Briefly: Elevation of Hog1 phosphorylation Saccharomyces cerevisiae ATCC 201388 carrying pYES2-HIK1 at 25 ppm after 4 hrs in SD/-Ura medium by Western blot analysis. It counts as functional, organism-based. A digest of the protocol:
as §3

The test system of test [11] is Saccharomyces cerevisiae. Briefly: Elevation of Hog1 phosphorylation Saccharomyces cerevisiae ATCC 201388 carrying pYES2 at 25 ppm after 4 hrs in SD/-Ura medium by Western blot analysis. It counts as functional, organism-based. A digest of the protocol: as §3

Converted amounts (≈) assume the structure as drawn. The source made the active and inactive calls. The rule behind the calls is not given here.

Consider `C=CC1(C)OC(=O)N(c2cc(Cl)cc(Cl)c2)C1=O` (configuration not stated) [VINCLOZOLIN], for which the MIC90 with Saccharomyces cerevisiae [1] is > 32 µg/mL; against Saccharomyces cerevisiae [2], > 32 µg/mL; in the test on Saccharomyces cerevisiae [3], > 32 µg/mL; against Saccharomyces cerevisiae [4], > 32 µg/mL; against Saccharomyces cerevisiae [5], > 32 µg/mL; against Saccharomyces cerevisiae [6] it was 16 µg/mL (≈ 55.9 µM). For the same compound, the MIC90 against Saccharomyces cerevisiae [7] and in the test on Saccharomyces cerevisiae [8] was > 32 µg/mL throughout.

With `CC[C@H]1O[C@@H](/C(C)=C/[C@H](C)/C=C/[C@H]2[C@@H](C)[C@@H]2/C=C/[C@@H]2O[C@H](CC(=O)O)C[C@H](O)[C@H]2O)CC=C1C`, the outcome in the test with Saccharomyces cerevisiae [9] and with Saccharomyces cerevisiae [11] was inactive. Also, the result with Saccharomyces cerevisiae [10] was Active.

Take `CC[C@H]1O[C@@H](/C(C)=C/[C@H](C)/C=C/[C@H]2[C@@H](C)[C@@H]2/C=C/[C@@H]2O[C@H](CC(=O)O)C[C@H](N(C)C)[C@H]2O)CC=C1C` [AMBRUTICIN VS3]: the MIC90 against Saccharomyces cerevisiae [1] is > 32 µg/mL; with Saccharomyces cerevisiae [2], > 32 µg/mL; against Saccharomyces cerevisiae [3], > 32 µg/mL; in the test on Saccharomyces cerevisiae [4], > 32 µg/mL; with Saccharomyces cerevisiae [5] it was > 32 µg/mL; against Saccharomyces cerevisiae [6], 0.5 µg/mL (≈ 0.997 µM). Further, the MIC90 in the test on Saccharomyces cerevisiae [7] and against Saccharomyces cerevisiae [8] was > 32 µg/mL throughout.

Take `N#Cc1c[nH]cc1-c1cccc2c1OC(F)(F)O2` [FLUDIOXONIL]: the MIC90 is > 32 µg/mL with Saccharomyces cerevisiae [1]; > 32 µg/mL against Saccharomyces cerevisiae [2]; > 32 µg/mL against Saccharomyces cerevisiae [3]; > 32 µg/mL in the test with Saccharomyces cerevisiae [4]; > 32 µg/mL against Saccharomyces cerevisiae [5]; 2 µg/mL (≈ 8.06 µM) against Saccharomyces cerevisiae [6]. The MIC90 with Saccharomyces cerevisiae [7] and with Saccharomyces cerevisiae [8] was > 32 µg/mL throughout.

In general, MIC90 refers to the lowest concentration that inhibits either 90% of growth or 90% of the strains tested, depending on the study. Higher therefore signals lower susceptibility.
